Measured values gathered from unrelated publications.
Protocols differ between the studies behind these lines.
Target: MAP kinase-interacting serine/threonine-protein kinase 2 (MKNK2, Homo sapiens, UniProt Q9HBH9)

| SMILES | test | setting | remaining binding |
| --- | --- | --- | --- |
| O=C(c1ccc(Nc2ncc(Cl)c(-c3cc4ccccc4s3)n2)cc1)N1CCC(N2CCCC2)CC1 | binding, competition with immobilised ligand | 1 µM | 6.9% |
| CN(c1ccnc(CNc2nc(Nc3ccc4c(c3)CC(=O)N4)ncc2C(F)(F)F)n1)S(C)(=O)=O | cell-free assay, competition with immobilised ligand | 1 µM | 91% |
| CN(C)c1nccc(-c2cnn3ncccc23)n1 | binding | 1 µM | 28% |
| O=C(NCC1CCOCC1)c1n[nH]cc1NC(=O)c1c(F)cccc1F | binding, competition with immobilised ligand | 1 µM | 100% |
| F[C@@H]1CCN(c2nccc(-c3cnn4ncccc34)n2)C1 | binding | 1 µM | 68% |
| COc1cc(C(=O)N2CCC(N3CCN(C)CC3)CC2)ccc1Nc1ncc2c(n1)N(C)c1ccccc1C(=O)N2C | binding, competition with immobilised ligand | 10 µM | 1.2% |
| C[C@@H]1CN(c2ccc3ncc(-c4ccc5[nH]nc(C6CC6)c5c4)n3n2)C[C@H](C)O1 | binding, competition with immobilised ligand | 0.5 µM | 45% |
| COc1cnc(Nc2cccc(S(N)(=O)=O)c2)nc1N1CCN(c2ccccc2)CC1 | binding, competition with immobilised ligand | 1 µM | 59% |
| N[C@H]1CCN(c2nccc(-c3cnn4ncccc34)n2)C1 | binding | 1 µM | 21% |
| CCC(=O)N[C@@H]1CC[C@H](C(=O)N(C)c2ccc(-c3nc4ccccc4o3)cc2)C1 | cell-free assay, competition with immobilised ligand | 1 µM | 100% |
| COc1ncc2cc3ccccc3nc2c1C#N | cell-free assay, competition with immobilised ligand | 5 µM | 98% |
| O=c1nc(-c2ccccn2)sc2ccccc12 | binding, competition with immobilised ligand | 1 µM | 100% |
| C[C@@H]1CCN(c2nccc(-c3cnn4ncccc34)n2)C1 | binding | 1 µM | 11% |
| CO[C@H]1CC[C@H](CNc2ccc(S(=O)(=O)NC(=O)c3ccc(N4CCN(CC5=C(c6ccc(Cl)cc6)CC(C)(C)CC5)CC4)cc3Oc3cnc4[nH]ccc4c3)cc2[N+](=O)[O-])CC1 | cell-free assay, competition with immobilised ligand | 1 µM | 73% |
| O=C(NCCCN1CCOCC1)c1ccc(Nc2ncc(Cl)c(-c3ccc(Cl)s3)n2)cc1 | binding, competition with immobilised ligand | 1 µM | 55% |
| Cn1nc(C(F)(F)F)cc1-c1cnc(N2CCc3cc(S(=O)(=O)Nc4c(F)cc(Cl)cc4F)cc(N4CCCC4=O)c32)nc1 | cell-free assay, competition with immobilised ligand | 1 µM | 94% |
| C=CC(=O)N1CCC(C(=O)NCC(=O)N2CCN(c3nc(-c4cnc(N)nc4C(F)F)nc(N4CCOCC4)n3)CC2)CC1 | binding, competition with immobilised ligand | 1 µM | 100% |
